These results are taken from ChEMBL document CHEMBL1122108, “(+/-)-2-Depentylperhydrohistrionicotoxin: a new probe for a regulatory site on the nicotinic acetylcholine receptor-channel” (1982).

SMILES strings stand for the structures.

Assay [1] in a line: Percent block of sciatic nerve sartorius muscle twitch of frog 30 min after direct stimulation and exposure to 50 uM toxin for 60 min. Format: functional, Muscle tissue. The essentials:
(§1)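 Frog sartorius nerve-muscle in oxygenated physiological solution (100% O2, pH 6.9-7.1). Indirect: nerve stimulated with supramaximal 0.05-0.1 ms pulses via Ag-AgCl salt-bridge electrode. Direct: supramaximal 1.0-2.0 ms rectangular pulses at 0.05 Hz through bipolar platinum electrode around mid-muscle. Compounds at 50 µM, diluted in physiological solution just before use, applied 60 min. Twitch tension recorded; means ± SD from at least three muscles.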

A short description of assay [2]: Percent block of sciatic nerve sartorius muscle twitch of frog 60 min after direct stimulation and exposure to 50 uM toxin for 60 min. It is filed as functional, Muscle tissue. The essentials:
as §1

Assay [3] in a line: Percent block of sciatic nerve sartorius muscle twitch of frog 60 min after indirect stimulation and exposure to 50 uM toxin for 60 min. It is filed as functional, Muscle tissue. In short, it runs like this: as §1
Assay [4] is described as follows: Percent block of sciatic nerve sartorius muscle twitch of frog 30 min after indirect stimulation and exposure to 50 uM toxin for 60 min. Format: functional, Muscle tissue. The essentials:
as §1

A short description of assay [5]: Percent maximum potentiation of the sciatic nerve sartorius muscle twitch after direct stimulation and exposure to 50 uM toxin for 60 min. Format: functional, frog, Muscle tissue. The essentials: as §1
Assay [6] in a line: Percent maximum potentiation of the sciatic nerve sartorius muscle twitch after indirect stimulation and exposure to 50 uM toxin for 60 min. It is filed as functional, frog, Muscle tissue. The essentials: as §1

With `CCCCC1C(OC(=O)OC)CCCC12CCCCN2` (centres undefined), the Block in assay [1] was determined as 14%; in assay [2] it was 25%; in assay [3] it was 82%; in assay [4], 67%.

Regarding `CCCC[C@@H]1[C@@H](OC(C)=O)CCCC12CCCC[N+]2(C)C.[I-]` (some centres undefined), the Block worked out at 34% in assay [1], 47% in assay [2], 91% in assay [3] and 85% in assay [4].

Turning to `CCCCC1C(O)CCCC12CCCCN2` (centres undefined), the Block is reported as 52% in assay [1], 52% in assay [2], 100% in assay [3] and 96% in assay [4].

For the compound `CCCC[C@@H]1C(=O)CCCC12CCCCN2C(C)=O` (some centres undefined), the Activity in assay [5] is on record as 102%; in assay [6], 117%. The Block amounted to 0% in assay [1], 6% in assay [2], 20% in assay [3] and 7% in assay [4].

With `CCCCC1C2CCCC13CCCCN3C(=O)O2` (centres undefined), the Block came out at 22% in assay [1], 31% in assay [2], 66% in assay [3] and 35% in assay [4].

Consider `CCCC[C@@H]1[C@H](O)CCCC12CCCC[N+]2(C)C.[I-]` (some centres undefined), for which the Block is 48% in assay [1], 49% in assay [2], 83% in assay [3] and 74% in assay [4].

`CCCCC1C(OC(C)=O)CCCC12CCCCN2C(C)=O` (centres undefined): the Activity is reported as 118% in assay [5] and 125% in assay [6]. Also, the Block in assay [1], in assay [2], in assay [3] and in assay [4] was 0% throughout.

For `CCCCC1C(O)CCCC12CCCCN2C(C)=O` (centres undefined), the Activity in assay [5] is 103%; in assay [6], 116%. The Block was 20% in assay [1], 24% in assay [2], 26% in assay [3] and 10% in assay [4].

On to `CCCC[C@@H]1[C@H](O)CCCC12CCCCN2` (some centres undefined), for which the Block in assay [1] is on record as 19%; in assay [2], 30%; in assay [3], 61%; in assay [4], 55%.

`CCCC[C@@H]1[C@H](O)CCCC12CCCCN2C` (some centres undefined): the Block is given as 5% in assay [1], 5% in assay [2], 65% in assay [3] and 62% in assay [4].

Consider `CCCC[C@@H]1C(=O)CCCC12CCCCN2C` (some centres undefined), for which the Block in assay [1] came out at 26%; in assay [2], 33%; in assay [3], 56%; in assay [4] it was 49%.

For `CCCC[C@@H]1[C@@H](O)CCCC12CCCC[N+]2(C)C.[I-]` (some centres undefined), the Block in assay [1] is listed as 29%; in assay [2], 43%; in assay [3] it was 49%; in assay [4], 39%.

As to `CCCCC1C(OC(C)=O)CCCC12CCCCN2C` (centres undefined), the Block in assay [1] is 22%; in assay [2], 25%; in assay [3] it was 94%; in assay [4], 88%.

For the compound `CCCCCC1CCC[C@]2(CCC[C@H](O)C2CCCC)N1` (some centres undefined), the Block in assay [1] is recorded as 47%; in assay [2] it was 45%; in assay [3] it was 100%; in assay [4], 100%.

As for `CCCCC1C(O)CCCC12CCCCN2C` (centres undefined), the Block stood at 24% in assay [1], 30% in assay [2], 92% in assay [3] and 78% in assay [4].

In the case of `CCCCC1C(OC(=O)OC)CCCC12CCCCN2C(=O)OC` (centres undefined), the Block in assay [1], in assay [2], in assay [3] and in assay [4] was 0% in each case.

On to `CCCC[C@@H]1C(=O)CCCC12CCCCN2` (some centres undefined), for which the Block in assay [1] came to 8%; in assay [2], 25%; in assay [3] it was 58%; in assay [4] it was 46%.
